The source made the active and inactive calls. The rule behind the calls is not given here.
Experiments:
[1] = tested on: Rattus norvegicus; assay: Antiinsomnic activity in Sprague-Dawley rat assessed as decrease in active wake duration at 30 mg/kg/day, po measured with 3 to 4 hrs post last dose; format: functional, organism-based
In short: (§1)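 Telemetry-implanted rats with ECoG and EMG electrodes placed under isoflurane, recovered at least two weeks, 12 h light:dark cycle. 30 mg/kg free base suspended in 20% aqueous TPGS given by oral gavage 5 h into the active phase. Crossover design with four rats, one week on drug and one on vehicle. Automated staging in 30 min bins, averaged over seven nights, mixed ANOVA.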

[2] = Volume of distribution at steady state in rat at 2 mg/kg, iv; format: ADME, organism-based; set-up: dose 2 mg/kg, route intravenous; settings: in vivo, read-out: Vdss
In short: (§2)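 IV PK in DMSO vehicle: rat at 2 mg/kg, dog at 0.5 mg/kg. Clearance, Vd_ss and terminal half-life were derived from plasma levels.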

[3] = Volume of distribution at steady state in dog at 0.5 mg/kg, iv; format: ADME, organism-based, Canis lupus familiaris; set-up: dose 0.5 mg/kg, route intravenous; settings: in vivo, read-out: Vdss; in short: as §2
[4] = AUC in dog at 3 mg/kg, po; format: ADME, organism-based, Canis lupus familiaris; set-up: dose 3 mg/kg, route oral; settings: plasma
[5] = Drug level in human OX2R overexpressing transgenic rat CSF at 1.34 mg/kg, iv after 30 mins; format: ADME, organism-based, Cerebrospinal fluid; set-up: dose 1.34 mg/kg, route intravenous; settings: read-out: Drug uptake
In short: (§3)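 Transgenic rats expressing human OX2R received a 30 min IV infusion, 0.1-2.0 mg/kg, in 25% hydroxypropyl-β-cyclodextrin. They were then sacrificed, and brain, plasma and CSF were frozen. Drug levels were measured by LCMS.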

[6] = tested on: Rattus norvegicus; assay: Antiinsomnic activity in Sprague-Dawley rat assessed as increase in rapid-eye movement at 30 mg/kg/day, po measured with 3 to 4 hrs post last dose; format: functional, organism-based; in short: as §1
[7] = AUC in rat at 10 mg/kg, po; format: ADME, organism-based; set-up: dose 10 mg/kg, route oral; settings: plasma
[8] = Lipophilicity, log P of the compound; format: physicochemical; settings: octanol/water
[9] = tested on: Rattus norvegicus; assay: Antiinsomnic activity in Sprague-Dawley rat assessed as decrease in light sleep duration at 30 mg/kg/day, po measured with 3 to 4 hrs post last dose; format: functional, organism-based; in short: as §1
[10] = tested on: Rattus norvegicus; assay: In vivo occupancy of human OX2R ubiquitously overexpressed in iv dosed transgenic rat after 30 mins; format: functional
In short: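 Transgenic human OX2R rats were infused IV over 30 min at 0.1-2.0 mg/kg in 25% hydroxypropyl-β-cyclodextrin, then sacrificed. Brain homogenate at 10 mg tissue/mL was incubated with 200 pM radioligand at room temperature and filtered at 2-15 min. Nonspecific binding was set with 1 μM unlabeled DORA. Occupancy = (1 - slope_drug/slope_vehicle) × 100; Occ90 came from nonlinear fit.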

[11] = Terminal half life in dog at 0.5 mg/kg, iv; format: ADME, organism-based, Canis lupus familiaris; set-up: dose 0.5 mg/kg, route intravenous; settings: in vivo, read-out: beta t1/2 (converted); in short: as §2
[12] = Aqueous solubility of the compound; format: physicochemical; settings: buffer
[13] = Oral bioavailability in rat at 10 mg/kg; format: ADME, organism-based; settings: in vivo
[14] = Cmax in Sprague-Dawley rat CSF at 30 mg/kg/day, po; format: ADME, organism-based, Cerebrospinal fluid; set-up: dose 30 mg/kg/day, route oral
[15] = Cmax in dog at 3 mg/kg, po; format: ADME, organism-based, Canis lupus familiaris; set-up: dose 3 mg/kg, route oral; settings: in vivo
[16] = Drug level in Sprague-Dawley rat CSF at 30 mg/kg/day, po; format: ADME, organism-based, Cerebrospinal fluid; set-up: route oral; settings: in vivo, read-out: Drug uptake
[17] = tested on: Rattus norvegicus; assay: In vivo occupancy of human OX2R ubiquitously overexpressed in transgenic rat at 30 mg/kg/day, iv after 30 mins; format: functional
[18] = Oral bioavailability in dog at 3 mg/kg; format: ADME, organism-based, Canis lupus familiaris; settings: in vivo
[19] = Genotoxicity in Salmonella Typhimurium by Ames test; format: toxicity; settings: salmonella enterica subsp. enterica serovar typhimurium
[20] = species: Canis familiaris; assay: Cardiotoxicity in dog; format: toxicity, organism-based, Canis lupus familiaris; settings: in vivo
[21] = Drug level in human OX2R overexpressing transgenic rat plasma at 1.34 mg/kg, iv after 30 mins; format: ADME, organism-based; set-up: dose 1.34 mg/kg, route intravenous; settings: read-out: Drug uptake; in short: as §3
[22] = Chemical stability in pH-dependent solution; format: physicochemical
[23] = Tmax in dog at 3 mg/kg, po; format: ADME, organism-based, Canis lupus familiaris; set-up: dose 3 mg/kg, route oral; settings: in vivo
[24] = Terminal half life in rat at 2 mg/kg, iv; format: ADME, organism-based; set-up: dose 2 mg/kg, route intravenous; settings: in vivo, read-out: beta t1/2 (converted); in short: as §2
[25] = Drug level in human OX2R overexpressing transgenic rat brain at 1.34 mg/kg, iv after 30 mins; format: ADME, organism-based; set-up: dose 1.34 mg/kg, route intravenous; settings: read-out: Drug uptake; in short: as §3
[26] = Plasma protein binding in human; format: ADME, cell-free; settings: read-out: PPB
[27] = tested on: Rattus norvegicus; assay: Antiinsomnic activity in Sprague-Dawley rat assessed as increase in delta sleep duration at 30 mg/kg/day, po measured with 3 to 4 hrs post last dose; format: functional, organism-based; in short: as §1
[28] = Clearance in dog at 0.5 mg/kg, iv; format: ADME, organism-based, Canis lupus familiaris; set-up: dose 0.5 mg/kg, route intravenous; settings: in vivo
In short: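 Dogs received an IV dose with DMSO as vehicle (n = 3). Clearance was derived from plasma pharmacokinetics.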

[29] = Thermal stability of the compound; format: physicochemical
[30] = Tmax in rat at 10 mg/kg, po; format: ADME, organism-based; set-up: dose 10 mg/kg, route oral; settings: in vivo
[31] = Cmax in rat at 10 mg/kg, po; format: ADME, organism-based; set-up: dose 10 mg/kg, route oral; settings: in vivo
[32] = Plasma protein binding in rat; format: ADME, cell-free; settings: read-out: PPB
[33] = tested on: Rattus norvegicus; assay: Clearance in rat at 2 mg/kg, iv; format: ADME, organism-based; set-up: dose 2 mg/kg, route intravenous; settings: in vivo; in short: as §2

Q: Which results are given for `Cc1ccc(-n2nccn2)c(C(=O)N2CCN(c3nc4cc(Cl)ccc4o3)CC[C@H]2C)c1` [SUVOREXANT]?
A: Activity [1]: Active; Vd [2]: 2.6 L/kg; Vd [3]: 0.8 L/kg; AUC [4]: 16.9 µM·h; concentration at 0.5 h [5]: 13 nM; Activity [6]: Active; AUC [7]: 1.7 µM·h; logP [8]: 3.6; Activity [9]: Active; Activity [10]: 1.34 mg/kg; half-life [11]: 198 min; solubility [12]: Soluble; bioavailability [13]: 19%; Cmax [14]: 2100 nM; Cmax [15]: 3200 nM; concentration [16]: 21 nM; Activity [17]: >90%; bioavailability [18]: 56%; Activity [19]: Non-toxic; Activity [20]: Non-toxic; concentration at 0.5 h [21]: 1070 nM; Stability [22]: Stable; Tmax [23]: 30 min; half-life [24]: 36 min; concentration at 0.5 h [25]: 1180 nM; fraction unbound [26]: 0.01; Activity [27]: Active; clearance [28]: 4 mL/min/kg; Stability [29]: Stable; Tmax [30]: 30 min; Cmax [31]: 480 nM; fraction unbound [32]: 0.01; clearance [33]: 44 mL/min/kg
